# pIC50: −log10 of the molar value. Active and inactive are the calls of the source. The rule behind the calls is not given here.
# What was measured:
# [1] = biological target: T1, Phosphatidylserine lipase ABHD16A (Homo sapiens) (UniProt O95870); assay: Inhibition of human ABHD16A expressed in HEK293 cells assessed as residual activity at 10 uM preincubated for 30 mins followed by 1-LG substrate addition and measured after 90 to 120 mins by fluorometric assay relative to control; format: cell-based
# T1 sequence (whole entry): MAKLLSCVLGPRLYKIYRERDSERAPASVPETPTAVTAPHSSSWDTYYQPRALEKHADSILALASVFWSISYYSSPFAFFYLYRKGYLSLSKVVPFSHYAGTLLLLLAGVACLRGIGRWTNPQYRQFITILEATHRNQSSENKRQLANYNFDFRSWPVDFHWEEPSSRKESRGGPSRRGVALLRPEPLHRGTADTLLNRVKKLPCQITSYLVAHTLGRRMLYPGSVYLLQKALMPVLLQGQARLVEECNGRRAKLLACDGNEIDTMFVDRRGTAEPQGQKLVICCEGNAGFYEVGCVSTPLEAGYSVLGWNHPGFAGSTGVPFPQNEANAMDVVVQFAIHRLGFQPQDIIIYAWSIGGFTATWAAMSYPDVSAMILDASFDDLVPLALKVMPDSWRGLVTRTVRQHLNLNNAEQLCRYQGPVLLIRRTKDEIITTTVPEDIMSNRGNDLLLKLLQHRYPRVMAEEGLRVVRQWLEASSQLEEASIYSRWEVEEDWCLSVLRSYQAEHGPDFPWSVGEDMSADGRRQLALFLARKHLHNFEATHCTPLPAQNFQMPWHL
# Summary of the method: (§1)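 Lysates of HEK293 cells transiently overexpressing human ABHD16A were pretreated 30 min with DMSO (control) or inhibitor, then 1-LG substrate was added (25 µM final), and liberated glycerol was measured. The single-concentration screen was at 10 µM, reported as % control activity (mean ± SD, n=2-3). Dose-responses used four concentrations (0.1-100 µM), duplicate wells, two independent experiments.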
# [2] = biological target: T2, ABHD12 (lysophosphatidylserine lipase) (Homo sapiens, UniProt Q8N2K0); assay: Inhibition of human ABHD12 expressed in HEK293 cells assessed as residual activity at 10 uM preincubated for 30 mins followed by 1-AG substrate addition and measured after 90 to 120 mins by fluorometric assay relative to control; format: cell-based; details: HEK293 cells that express human ABHD12, probe 1-AG, read-out: Activity
# T2 sequence (Q8N2K0 whole entry): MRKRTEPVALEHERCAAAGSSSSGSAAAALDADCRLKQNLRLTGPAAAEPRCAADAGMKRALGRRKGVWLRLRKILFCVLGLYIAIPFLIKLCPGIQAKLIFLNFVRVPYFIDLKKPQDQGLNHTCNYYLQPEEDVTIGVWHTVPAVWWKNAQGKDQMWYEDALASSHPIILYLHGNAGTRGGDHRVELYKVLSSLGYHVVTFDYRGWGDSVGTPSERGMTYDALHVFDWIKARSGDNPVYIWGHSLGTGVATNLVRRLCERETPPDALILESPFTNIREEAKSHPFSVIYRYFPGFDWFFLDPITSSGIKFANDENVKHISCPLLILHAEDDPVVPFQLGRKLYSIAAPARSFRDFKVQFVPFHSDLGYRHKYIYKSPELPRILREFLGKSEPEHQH
# Summary of the method: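 Screened at 10 µM in lysates of HEK293 cells overexpressing human ABHD12, given as remaining hydrolase activity relative to control (mean ± SD, n=2-3).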
# [3] = biological target: T1, Phosphatidylserine lipase ABHD16A (Homo sapiens); assay: Potency index, ratio of tetrahydrolipstatin IC50 to compound IC50 for inhibition of ABHD16A (unknown origin)
# [4] = biological target: T3, Phosphatidylserine lipase ABHD16A (Homo sapiens, UniProt O95870); assay: Inhibition of human ABHD16A expressed in HEK293 cells preincubated for 30 mins followed by 1-LG substrate addition and measured after 90 to 120 mins by fluorometric assay; format: cell-based; summary of the method: as §1
# T3 sequence (O95870 whole entry): T1 sequence (whole entry)
# [5] = biological target: T3, Phosphatidylserine lipase ABHD16A; assay: Reversible inhibition of human ABHD16A expressed in HEK293 cells preincubated for 30 mins followed by 40 fold compound dilution and subsequent 1-LG substrate addition and measured at 30 mins time interval for 120 mins by fluorometric assay; format: cell-based
# Summary of the method: (§2)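 Reversibility test: hABHD16A-HEK293 lysate treated with inhibitor was rapidly diluted 40-fold before substrate addition. Inhibitor range extended up to 1 mM, and potency was compared with the routine assay (30 min pretreatment, 1-LG hydrolysis, glycerol read-out). Mean ± SD from two independent experiments.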
# [6] = biological target: T1, Phosphatidylserine lipase ABHD16A (Homo sapiens); assay: Ratio of IC50 for reversible inhibition of human ABHD16A expressed in HEK293 cells to IC50 for inhibition of human ABHD16A expressed in HEK293 cells; format: cell-based; summary of the method: as §2
# [7] = biological target: T4, Phosphatidylserine lipase ABHD16A (Rattus norvegicus) (UniProt Q6MG55); assay: Inhibition of TAMRA-FP binding to ABHD16A in rat cerebellar membranes at 10 uM preincubated for 1 hr followed by TAMRA-FP addition measured after 1 hr by fluorescence based ABPP analysis; format: cell membranes; details: Cerebellum, Membrane
# T4 sequence (whole entry): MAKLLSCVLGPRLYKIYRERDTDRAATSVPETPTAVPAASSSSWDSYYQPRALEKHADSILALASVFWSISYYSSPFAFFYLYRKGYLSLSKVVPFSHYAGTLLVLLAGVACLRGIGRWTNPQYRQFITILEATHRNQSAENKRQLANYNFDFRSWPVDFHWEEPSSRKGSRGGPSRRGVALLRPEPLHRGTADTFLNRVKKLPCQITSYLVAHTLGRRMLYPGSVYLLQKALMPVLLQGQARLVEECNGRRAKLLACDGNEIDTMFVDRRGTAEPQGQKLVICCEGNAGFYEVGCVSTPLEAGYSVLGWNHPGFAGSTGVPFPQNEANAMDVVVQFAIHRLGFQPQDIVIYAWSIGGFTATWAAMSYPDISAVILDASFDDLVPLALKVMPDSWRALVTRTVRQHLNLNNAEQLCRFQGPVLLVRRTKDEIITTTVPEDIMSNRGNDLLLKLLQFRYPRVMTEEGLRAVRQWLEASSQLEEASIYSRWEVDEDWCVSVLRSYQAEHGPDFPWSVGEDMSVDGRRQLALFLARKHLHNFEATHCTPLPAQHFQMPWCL
# [8] = biological target: Acyl-protein thioesterase 1 (Rattus norvegicus) (UniProt P70470); assay: Binding affinity to LYPLA1 in rat cerebellar membranes at 10 uM measured after 1 hr by fluorescence based ABPP analysis; format: cell membranes; details: Cerebellum, Membrane
# [9] = biological target: Acyl-protein thioesterase 2 (Rattus norvegicus) (UniProt Q9QYL8); assay: Binding affinity to LYPLA2 in rat cerebellar membranes at 10 uM measured after 1 hr by fluorescence based ABPP analysis; format: cell membranes; details: Cerebellum, Membrane
# Summary of the method: (§3)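 Competitive ABPP in rat cerebellar membrane proteome: the proteome was pretreated with inhibitor, then labelled with the TAMRA-FP probe, and loss of band labelling was read by fluorescence. Reversible test inhibitors were used at 20 and 200 µM.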
# [10] = biological target: T4, Phosphatidylserine lipase ABHD16A (Rattus norvegicus); assay: Inhibition of TAMRA-FP binding to ABHD16A in rat cerebellar membranes at 1 uM preincubated for 1 hr followed by TAMRA-FP addition measured after 1 hr by fluorescence based ABPP analysis; format: cell membranes; details: Cerebellum, Membrane
# Summary of the method: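 Competitive ABPP on rat cerebellar membrane proteome. Proteome was pretreated with inhibitor, then labeled with the serine hydrolase probe TAMRA-FP. Loss of labeling of the band migrating at ~63 kDa, assigned as ABHD16A, was the read-out.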
# [11] = biological target: T1, Phosphatidylserine lipase ABHD16A (Homo sapiens); assay: Inhibition of human ABHD16A expressed in HEK293 cells assessed as residual activity at 100 uM preincubated for 30 mins followed by 1-LG substrate addition and measured after 90 to 120 mins by fluorometric assay relative to control; format: cell-based; summary of the method: as §1
# [12] = biological target: T4, Phosphatidylserine lipase ABHD16A (Rattus norvegicus); assay: Inhibition of TAMRA-FP binding to ABHD16A in rat cerebellar membranes at 200 uM preincubated for 1 hr followed by TAMRA-FP addition measured after 1 hr by fluorescence based ABPP analysis; format: cell membranes; details: Cerebellum, Membrane; summary of the method: as §3
# [13] = biological target: T1, Phosphatidylserine lipase ABHD16A (Homo sapiens); assay: Inhibition of TAMRA-FP binding to human ABHD16A expressed in HEK293 cells at 20 to 200 uM preincubated for 1 hr followed by TAMRA-FP addition measured after 1 hr by fluorescence based ABPP analysis; format: cell-based
# [14] = biological target: T4, Phosphatidylserine lipase ABHD16A (Rattus norvegicus); assay: Inhibition of TAMRA-FP binding to ABHD16A in rat cerebellar membranes preincubated for 1 hr followed by TAMRA-FP addition measured after 1 hr by fluorescence based ABPP analysis; format: cell membranes; details: Cerebellum, Membrane; summary of the method: as §3
# Chain of Acyl-protein thioesterase 2 (Rattus norvegicus) (Q9QYL8 whole entry): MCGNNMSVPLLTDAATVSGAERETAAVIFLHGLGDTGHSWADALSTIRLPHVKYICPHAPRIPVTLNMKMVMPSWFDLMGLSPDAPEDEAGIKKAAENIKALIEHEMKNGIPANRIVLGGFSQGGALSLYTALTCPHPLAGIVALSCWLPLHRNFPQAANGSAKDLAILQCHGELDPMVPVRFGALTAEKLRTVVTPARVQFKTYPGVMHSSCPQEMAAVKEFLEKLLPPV
# Chain of Acyl-protein thioesterase 1 (Rattus norvegicus) (P70470 whole entry): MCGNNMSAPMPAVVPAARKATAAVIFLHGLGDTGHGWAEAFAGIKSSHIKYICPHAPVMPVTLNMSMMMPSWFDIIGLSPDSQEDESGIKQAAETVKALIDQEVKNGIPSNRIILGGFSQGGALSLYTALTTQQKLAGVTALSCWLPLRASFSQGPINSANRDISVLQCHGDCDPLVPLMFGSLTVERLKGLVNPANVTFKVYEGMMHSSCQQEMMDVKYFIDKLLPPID
Activity [1],activity at 10 µM [2],SMILES,also measured
98.4%,102%,Cc1nc(-c2cc3c(cc2C(C)C)CC[C@H]2[C@](C)(C(=O)O)CCC[C@]32C)cs1,
80%,96.9%,CC(C)c1cc2c(cc1-c1csc(N)n1)[C@@]1(C)CCC[C@@](C)(C(N)=O)[C@@H]1CC2,
82.1%,98.7%,CC(C)c1cc2c(cc1-c1cscn1)[C@@]1(C)CCC[C@@](C)(C(N)=O)[C@@H]1CC2,
48.7%,73.8%,CCOC(=O)c1nc(-c2cc3c(cc2C(C)C)CC[C@H]2[C@](C)(C(=O)OC)CCC[C@]32C)cs1,
66.3%,98.7%,Cc1nc(-c2cc3c(cc2C(C)C)CC[C@H]2[C@](C)(CO)CCC[C@]32C)cs1,
,,CCCCCCCCCC[C@@H]1C(=O)O[C@H]1CCc1ccc(OC)c(OC)c1 [PALMOSTATIN B],Ratio IC50 [3]: 1.7; pIC50 [4]: 6.98 to 7.00; pIC50 [5]: 7.24; Ratio IC50 [6]: 1.8; inhibition [7]: Active; Activity [8]: Active; Activity [9]: Active
82.7%,92.8%,COC(=O)[C@]1(C)CCC[C@]2(C)c3cc(-c4csc(C)[n+]4C)c(C(C)C)cc3CC[C@@H]12,
91.5%,98.4%,CC(C)c1cc2c(cc1-c1cscn1)[C@@]1(C)CCC[C@@](C)(C(=O)O)[C@@H]1CC2,
,,CCCCCCCCCCCCCC1OC(=O)/C1=C\CCCCC(N)=O (configuration not stated),Ratio IC50 [3]: 1.3
73.8%,89.8%,COC(=O)[C@]1(C)CCC[C@]2(C)c3cc(-c4csc(-c5ccccc5)n4)c(C(C)C)cc3CC[C@@H]12,
58.2%,103%,COC(=O)[C@]1(C)CCC[C@]2(C)c3cc(-c4csc(N)n4)c(C(C)C)cc3CC[C@@H]12,
,,COc1nn(-c2ccc(F)cc2)c(=O)o1,Ratio IC50 [3]: 5.3; inhibition [10]: Active
99.3%,96.6%,COC(=O)[C@]1(C)CCC[C@]2(C)c3cc(-c4csc(-c5ccc(Cl)cc5)n4)c(C(C)C)cc3CC[C@@H]12,
74.6%,87.8%,CC(C)c1cc2c(cc1-c1csc(N)n1)[C@@]1(C)CCC[C@@](C)(CO)[C@@H]1CC2,
42.8%,94.3%,COC(=O)[C@]1(C)CCC[C@]2(C)c3cc(-c4csc(C#N)n4)c(C(C)C)cc3CC[C@@H]12,pIC50 [4]: 5.28 to 5.31; pIC50 [5]: 4.50; Activity [11]: 25%; Ratio IC50 [6]: 6.4; inhibition [12]: Active; inhibition [13]: inactive
23%,100%,COC(=O)[C@]1(C)CCC[C@]2(C)c3cc(-c4csc(C)n4)c(C(C)C)cc3CC[C@@H]12,pIC50 [4]: 5.44 to 5.47; pIC50 [5]: 4.39; Activity [11]: 12%; Ratio IC50 [6]: 11.4; inhibition [14]: Dose-dependent effect
62.9%,77.8%,CC(C)c1cc2c(cc1-c1cscn1)[C@@]1(C)CCC[C@@](C)(C(=O)OCCO)[C@@H]1CC2,
50.3%,91.5%,COC(=O)[C@]1(C)CCC[C@]2(C)c3cc(-c4cscn4)c(C(C)C)cc3CC[C@@H]12,
86.6%,101%,COC(=O)[C@]1(C)CCC[C@]2(C)c3cc(-c4csc(-c5ccccc5Cl)n4)c(C(C)C)cc3CC[C@@H]12,
80.6%,99.6%,Cc1nc(-c2cc3c(cc2C(C)C)CC[C@H]2[C@](C)(C(N)=O)CCC[C@]32C)cs1,
,,CCCCCCCCCCC[C@@H](C[C@@H]1OC(=O)[C@H]1CCCCCC)OC(=O)[C@H](CC(C)C)NC=O,inhibition [7]: Active
65.9%,96.3%,CC(C)c1cc2c(cc1-c1cscn1)[C@@]1(C)CCC[C@@](C)(CO)[C@@H]1CC2,
81.5%,91.1%,CC[n+]1c(-c2cc3c(cc2C(C)C)CC[C@H]2[C@](C)(C(=O)OC)CCC[C@]32C)csc1C,
80.1%,91.1%,COC(=O)[C@]1(C)CCC[C@]2(C)c3cc(-c4csc[n+]4C)c(C(C)C)cc3CC[C@@H]12,
